Data on 54 sequences can be found in the array DNA melting data of Ke et al. (doi:10.1101/2024.01.08.574731).

The nature of data set [1]: folding enthalpy; higher = less favourable; fluorescence melt of hairpins on a sequencing array, two-state fit. The conditions noted are these: sodium 0.088 M. The method, boiled down:
(§1)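 Cy3 signals were normalised both to pre-quench Cy3 and to control constructs. They came from library hairpins carrying annealed Cy3 and quencher oligos on a sequenced MiSeq flow cell, imaged in 50 mM Na-HEPES pH 8.0, 25 mM NaCl, in 2.5 °C steps up to 60 °C. Bootstrapped two-state fits gave melting temperature and folding enthalpy, and four replicates were combined by inverse variance. Fitted temperatures were then raised by 9.35 °C to match UV melts.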

Data set [2] in a line: melting temperature; fluorescence melt of hairpins on a sequencing array, two-state fit, raised by 9.35 °C to match UV melts. The conditions noted are these: sodium 0.088 M. The method, boiled down:
as §1

With GTGCTCCGAAAGGATCAC (((.(((....))).))), the folding enthalpy in data set [1] was -31.9 kcal/mol. Besides, the Tm in data set [2] is 50.2 °C.
On the same counts, the results for GTGCTCGAAAGAGACCAC ((((((....)))..))) are -14.6 kcal/mol and 34.4 °C.
For GTGCTCGAAAGAGATCAC ((((((....)))..))), the folding enthalpy in data set [1] is -13.6 kcal/mol. The Tm in data set [2] amounted to 30.9 °C.
GTGCTCGAAAGAGCCAC ((((((....))).))): in data set [1], the folding enthalpy was -11.2 kcal/mol. In addition, the Tm in data set [2] is 49 °C.
As for GTGCTCGAAAGAGCTCAC ((((((....)))..))), in data set [1], the folding enthalpy is -10.8 kcal/mol. In data set [2], the Tm was 42.8 °C.
Consider GTGCTCGAAAGAGGCAC ((((((....))).))), for which the folding enthalpy in data set [1] is -24.7 kcal/mol. Also, the Tm in data set [2] was found to be 55.2 °C.
With GTGCTCGAAAGAGTCCAC ((((((....)))..))), in data set [1], the folding enthalpy was -13.1 kcal/mol. Besides, the Tm in data set [2] stood at 31.8 °C.
Consider GTGCTCGAAAGAGTTCAC ((((((....)))..))), for which, in data set [1], the folding enthalpy was -13.6 kcal/mol. The Tm in data set [2] came to 34.6 °C.
On the same counts, the results for GTGCTCGGAAACAAGCAC (((((.(....).))))) are -31.9 kcal/mol and 46.2 °C.
As for GTGCTCGGAAACGAGTGC (..((((....))))..), in data set [1], the folding enthalpy is -24.2 kcal/mol. Further, in data set [2], the Tm amounted to 50.4 °C.
For the sequence GTGCTGACGAAAGTCCAC (((..(((....)))))), the folding enthalpy in data set [1] was -11.9 kcal/mol. Also, the Tm in data set [2] was 40.8 °C.
With GTGCTGCGAAAGCAACAC (((.(((....))).))), the folding enthalpy in data set [1] is -33.8 kcal/mol. For the same sequence, the Tm in data set [2] is 56.5 °C.
For GTGCTGGGAAACTAGCAC (((((.(....).))))) the same measures were -41.3 kcal/mol and 54.3 °C.
Regarding GTGCTTCCGAAAGGACAC (((..(((....)))))), the folding enthalpy in data set [1] is -22.1 kcal/mol. Also, the Tm in data set [2] stood at 39.7 °C.
With GTGCTTGAAAAAGCAC ((((((....)))))), the folding enthalpy in data set [1] was -27.9 kcal/mol. Further, the Tm in data set [2] was 63.3 °C.
On the same counts, the results for GTGCTTGCGAAAGCACAC (((..(((....)))))) are -13.1 kcal/mol and 61.4 °C.
Take GTGGAACCGAAAGGTCAC (((..(((....)))))): the folding enthalpy in data set [1] was -21.9 kcal/mol. The Tm in data set [2] worked out at 42.3 °C.
For GTGGAAGGAAACCTCCAC (((((.(....).))))) the same measures were -34 kcal/mol and 44.1 °C.
On to GTGGAAGGAAACTTTCAC (((.(((....))).))), for which, in data set [1], the folding enthalpy is -33 kcal/mol. For the same sequence, the Tm in data set [2] came to 43.2 °C.
As to GTGGACACGAAAGTGCAC (((..(((....)))))), the folding enthalpy in data set [1] is -18.1 kcal/mol. For the same sequence, the Tm in data set [2] was found to be 45 °C.
Consider GTGGACGGAAACGCCCAC ((((.((....)).)))), for which the folding enthalpy in data set [1] was -56.1 kcal/mol. In data set [2], the Tm came out at 53.2 °C.
For GTGGAGGCGAAAGCCCAC (((..(((....)))))) the same measures were -17.1 kcal/mol and 52.9 °C.
As to GTGGAGGGAAACCTTCGC (.(.(((....))).).), the folding enthalpy in data set [1] is -26.7 kcal/mol. Also, the Tm in data set [2] amounted to 34.1 °C.
Turning to GTGGAGGGAAACTTCCGC (.(((.(....).))).), in data set [1], the folding enthalpy was -26.7 kcal/mol. In addition, the Tm in data set [2] was 35.1 °C.
As for GTGGATGGAAACACCCAC ((((.((....)).)))), the folding enthalpy in data set [1] is -32.6 kcal/mol. Besides, in data set [2], the Tm was determined as 44.2 °C.
Consider GTGGCAACGAAAGTTCAC (((..(((....)))))), for which, in data set [1], the folding enthalpy was -7.15 kcal/mol. Besides, the Tm in data set [2] amounted to 27.8 °C.
In the case of GTGGCCGAAAGGCATCAC ((((((....)))..))), in data set [1], the folding enthalpy was -11.8 kcal/mol. The Tm in data set [2] was found to be 39.5 °C.
Turning to GTGGCCGAAAGGCCTCAC ((((((....)))..))), the folding enthalpy in data set [1] was -7.49 kcal/mol. The Tm in data set [2] came to 40.4 °C.
Consider GTGGCCGAAAGGCGACAC ((((((....)))..))), for which the folding enthalpy in data set [1] is -14 kcal/mol. Further, in data set [2], the Tm was 57.4 °C.
In the case of GTGGCCGAAAGGCTACAC ((((((....)))..))), the folding enthalpy in data set [1] was -13.5 kcal/mol. The Tm in data set [2] was 58.2 °C.
As for GTGGCTGGAAACAGCTAC ((.((((....)))).)), in data set [1], the folding enthalpy was -29.3 kcal/mol. Moreover, the Tm in data set [2] amounted to 53.9 °C.
GTGGCTGGAAACAGTCAC (((.(((....))).))): the folding enthalpy in data set [1] was -36.9 kcal/mol. In addition, the Tm in data set [2] amounted to 55.1 °C.
Take GTGGCTGGAAACAGTCGC (.(.(((....))).).): the folding enthalpy in data set [1] was -24.6 kcal/mol. Further, the Tm in data set [2] is 47 °C.
With GTGGCTGGAAACGGCCAC (((((.(....).))))), the folding enthalpy in data set [1] was -47.5 kcal/mol. Besides, the Tm in data set [2] is 64 °C.
For GTGGCTGGAAACGGCTAC ((.((.(....).)).)) the same measures were -24.2 kcal/mol and 44 °C.
For GTGGCTGGAAACGGTCAC (((.(.(....).).))), the folding enthalpy in data set [1] is -30.7 kcal/mol. Moreover, the Tm in data set [2] amounted to 44.5 °C.
GTGGCTTCGAAAGAACAC (((..(((....)))))): the folding enthalpy in data set [1] was -8.99 kcal/mol. Moreover, the Tm in data set [2] amounted to 29.7 °C.
On the same counts, the results for GTGGGAGGAAACTCTCAC (((.(((....))).))) are -39.1 kcal/mol and 48.7 °C.
For the sequence GTGGGCGCGAAAGCGCAC (((..(((....)))))), the folding enthalpy in data set [1] was -16.4 kcal/mol. In data set [2], the Tm was 67.9 °C.
As to GTGGGCGGAAACGCCTGC (..((((....))))..), the folding enthalpy in data set [1] was -13.2 kcal/mol. Further, the Tm in data set [2] was found to be 47 °C.
In the case of GTGGGGGGAAACCCCTGC (..((((....))))..), the folding enthalpy in data set [1] is -11.5 kcal/mol. For the same sequence, the Tm in data set [2] is 42.3 °C.
On the same counts, the results for GTGGGGGGAAACCTCCGC (.((.((....)).)).) are -25.4 kcal/mol and 45.4 °C.
On the same counts, the results for GTGGGGGGAAACTCCCGC (.(((.(....).))).) are -21.4 kcal/mol and 48.8 °C.
As for GTGGGTGGAAACACTCGC (.(.(((....))).).), the folding enthalpy in data set [1] was -24.7 kcal/mol. Further, in data set [2], the Tm was found to be 42 °C.
Turning to GTGGGTGGAAACATCCAC ((((.((....)).)))), the folding enthalpy in data set [1] is -32.4 kcal/mol. The Tm in data set [2] turned out to be 53.5 °C.
With GTGGGTGGAAACGCCCAC (((((.(....).))))), the folding enthalpy in data set [1] was -40.3 kcal/mol. For the same sequence, the Tm in data set [2] stood at 61.8 °C.
As for GTGGGTGGAAACGCTCAC (((.(.(....).).))), in data set [1], the folding enthalpy is -33 kcal/mol. Moreover, in data set [2], the Tm came to 40.6 °C.
With GTGGGTTCGAAAGAACAC (((..(((....)))))), the folding enthalpy in data set [1] was -27 kcal/mol. For the same sequence, the Tm in data set [2] came to 57.4 °C.
GTGGTACGAAAGTAGCAC (((.(((....))).))): in data set [1], the folding enthalpy was -42 kcal/mol. In addition, in data set [2], the Tm was found to be 63.2 °C.
In the case of GTGGTAGGAAACTGTCAC (((..((....))..))), in data set [1], the folding enthalpy was -17.3 kcal/mol. Moreover, the Tm in data set [2] came out at 32.9 °C.
For GTGGTCCGAAAGGATCAC (((.(((....))).))) the same measures were -41.1 kcal/mol and 60.4 °C.
GTGGTCGAAAGACAGCAC ((((((....)))..))): the folding enthalpy in data set [1] is -16.9 kcal/mol. Further, the Tm in data set [2] was 40.6 °C.
For GTGGTCGGAAACGGTCAC (((..((....))..))) the same measures were -23 kcal/mol and 44.2 °C.
On to GTGGTGAAAACCAC (((((....))))), for which the folding enthalpy in data set [1] was -27.3 kcal/mol. Also, the Tm in data set [2] is 58 °C.
